# According to ChEMBL document CHEMBL4270606, “Pyridine bioisosteres of potent GluN2B subunit containing NMDA receptor antagonists with benzo[7]annulene scaffold” (Eur J Med Chem, 2018):
# pIC50, pKi: −log10 of the molar value.
# What was measured:
# [1] = molecular target: Glutamate NMDA receptor; GRIN1/GRIN2B (Homo sapiens, UniProt Q05586+Q13224); assay: Displacement of [3H]-ifenprodil from GluN1a/GluN2B (unknown origin) expressed in L(tk-) cell membranes after 120 mins by scintillation counting analysis
# Sus scrofa = species: Sus scrofa; assay: Displacement of [3H]-(+)-MK-801 from PCP binding site of NMDA receptor in pig brain cortex membranes at 1 uM after 120 mins by solid scintillation counting relative to control; type: cell membranes
# How it was run: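 Single 1 µM test concentration: inhibition (%) of 2 nM [3H]-(+)-MK-801 binding to pig brain cortex membranes (about 100 µg protein). Buffer was 5 mM TRIS/1 mM EDTA, pH 7.5, at rt. Nonspecific binding defined with 10 µM unlabeled (+)-MK-801. Bound radioactivity collected by filtration and counted by solid scintillation.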
# [2] = Displacement of [3H]-(+)-MK-801 from PCP binding site of NMDA receptor in pig brain cortex membranes after 120 mins by solid scintillation counting; type: cell membranes, Sus scrofa
# How it was run: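 Pig brain cortex membranes (about 100 µg protein) incubated with 2 nM [3H]-(+)-MK-801 and test compound at 10^-5 to 10^-9 mol/L (final) in 5 mM TRIS/1 mM EDTA, pH 7.5, at rt with shaking. Nonspecific binding defined with 10 µM unlabeled (+)-MK-801. Filtration, melted solid scintillator, [3H] counting. Duplicates. IC50 by non-linear regression, converted to Ki via Cheng-Prusoff (Kd 2.26 nM). Mean ± SEM of three experiments.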
# [3] = molecular target: Sigma non-opioid intracellular receptor 1 (Cavia porcellus, UniProt Q60492); assay: Displacement of [3H]-(+)-pentazocine from sigma1 receptor in guinea pig brain cortex membrane after 120 mins by scintillation counting method; type: cell membranes
# [4] = molecular target: T1, Sigma intracellular receptor 2 (Rattus norvegicus, UniProt Q5U3Y7); assay: Displacement of [3H]-di-o-tolylguanidine from sigma2 receptor in rat liver membranes incubated for 120 mins by scintillation counting method; type: cell membranes, Membrane
# T1 sequence (Q5U3Y7 whole entry): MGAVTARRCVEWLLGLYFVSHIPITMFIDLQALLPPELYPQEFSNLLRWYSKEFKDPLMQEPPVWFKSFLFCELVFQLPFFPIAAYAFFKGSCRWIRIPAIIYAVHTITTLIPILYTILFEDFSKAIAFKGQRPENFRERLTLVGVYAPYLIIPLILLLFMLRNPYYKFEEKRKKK
# Glutamate NMDA receptor; GRIN1/GRIN2B, sequence (Q13224 whole entry, other chains not shown): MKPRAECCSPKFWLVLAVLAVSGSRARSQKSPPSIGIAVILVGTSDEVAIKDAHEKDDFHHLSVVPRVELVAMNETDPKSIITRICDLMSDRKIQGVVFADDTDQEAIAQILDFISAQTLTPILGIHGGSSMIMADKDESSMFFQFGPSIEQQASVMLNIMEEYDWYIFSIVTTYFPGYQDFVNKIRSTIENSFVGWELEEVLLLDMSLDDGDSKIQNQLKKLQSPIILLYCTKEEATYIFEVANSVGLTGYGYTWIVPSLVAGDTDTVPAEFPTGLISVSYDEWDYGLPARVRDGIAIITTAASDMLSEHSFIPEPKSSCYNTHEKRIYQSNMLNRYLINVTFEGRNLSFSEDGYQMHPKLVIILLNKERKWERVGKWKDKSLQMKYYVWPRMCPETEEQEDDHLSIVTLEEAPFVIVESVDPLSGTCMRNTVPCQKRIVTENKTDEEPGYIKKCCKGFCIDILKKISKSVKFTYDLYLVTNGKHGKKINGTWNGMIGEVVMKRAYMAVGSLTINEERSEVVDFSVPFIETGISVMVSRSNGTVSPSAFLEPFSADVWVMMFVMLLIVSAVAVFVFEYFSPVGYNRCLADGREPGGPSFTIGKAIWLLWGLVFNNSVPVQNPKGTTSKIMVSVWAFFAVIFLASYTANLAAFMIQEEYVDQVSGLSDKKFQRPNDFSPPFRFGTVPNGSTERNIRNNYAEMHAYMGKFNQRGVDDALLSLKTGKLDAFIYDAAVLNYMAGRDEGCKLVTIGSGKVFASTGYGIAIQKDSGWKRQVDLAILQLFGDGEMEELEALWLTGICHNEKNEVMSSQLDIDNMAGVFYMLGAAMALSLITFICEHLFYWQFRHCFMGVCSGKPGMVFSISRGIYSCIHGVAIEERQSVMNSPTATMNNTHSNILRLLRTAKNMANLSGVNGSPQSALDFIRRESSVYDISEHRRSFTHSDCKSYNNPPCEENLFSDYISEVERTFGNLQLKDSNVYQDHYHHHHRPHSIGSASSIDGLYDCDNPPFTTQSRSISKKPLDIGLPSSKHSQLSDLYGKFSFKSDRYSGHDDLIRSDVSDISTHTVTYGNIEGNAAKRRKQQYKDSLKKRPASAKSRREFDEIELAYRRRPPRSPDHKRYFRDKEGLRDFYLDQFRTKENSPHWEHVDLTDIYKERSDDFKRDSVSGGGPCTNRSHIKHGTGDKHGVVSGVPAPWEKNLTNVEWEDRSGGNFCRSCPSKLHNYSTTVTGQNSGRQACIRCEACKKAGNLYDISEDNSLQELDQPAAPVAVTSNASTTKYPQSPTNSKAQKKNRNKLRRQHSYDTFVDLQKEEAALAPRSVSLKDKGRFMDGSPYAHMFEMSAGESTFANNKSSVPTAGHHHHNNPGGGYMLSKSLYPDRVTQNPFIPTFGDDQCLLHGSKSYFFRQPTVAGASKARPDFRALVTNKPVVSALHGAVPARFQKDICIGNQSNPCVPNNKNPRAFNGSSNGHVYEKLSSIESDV
# Sigma non-opioid intracellular receptor 1, sequence (Q60492 whole entry): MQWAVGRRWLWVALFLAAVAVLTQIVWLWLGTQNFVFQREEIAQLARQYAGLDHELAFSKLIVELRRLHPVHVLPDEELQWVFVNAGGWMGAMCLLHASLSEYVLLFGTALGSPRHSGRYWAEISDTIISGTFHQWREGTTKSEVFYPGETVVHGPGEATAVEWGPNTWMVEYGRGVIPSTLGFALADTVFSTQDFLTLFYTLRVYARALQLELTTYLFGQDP
Structure (SMILES),pKi [1],inhibition (Sus scrofa) [%],pIC50 [2],pKi [3],pKi [4]
c1ccc(CNC2CCc3cccnc3CC2)cc1 (stereo not given),< 6.00,0,< 6.00,6.03,6.31
CN(CCCCc1ccccc1)C1CCc2cccnc2CC1 (stereo not given),6.32,5,< 6.00,6.58,6.94

# These reach a higher pKi [1]. Values come first.
pKi [1],inhibition (Sus scrofa) [%],pIC50 [2],pKi [3],pKi [4],Structure (SMILES)
6.83,8,< 6.00,6.67,7.17,c1ccc(CCCCNC2CCc3cccnc3CC2)cc1 (stereo not given)
6.35,0,< 6.00,6.58,7.17,CN(CCCc1ccccc1)C1CCc2cccnc2CC1 (stereo not given)
6.52,10,< 6.00,6.00,6.56,c1ccc(CCCNC2CCc3cccnc3CC2)cc1 (stereo not given)
